The values below come from ChEMBL document CHEMBL1125203, “The synthesis and antiviral activity of some 4'-thio-2'-deoxy nucleoside analogues” (J Med Chem, 1991).

In one series the test system is Mus musculus. The series is described as follows: Toxicity of compound was measured after ip administration to mice. It counts as organism-based. To be noted: in vivo.
Series [1] concerns Vero. The series is described as follows: Minimum inhibitory concentration required to reduce cytopathogenicity of Herpes Virus-2 (HSV-2) in vero cells by 50%. The settings on record: Chlorocebus sabaeus. It counts as functional. The essentials:
(§1)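 Plaque reduction: confluent monolayers (HSV-2 in Vero, HSV-1 in MRC-5) infected and overlaid with nutrient agarose holding doubling drug dilutions. Plaques counted after 5 days as % of control, plotted against log concentration, and IC50 read from the plot.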
For orientation: Protection from cytopathic effect is a common read-out in antiviral testing.

The test system of series [2] is MT4. The series is described as follows: Minimum inhibitory concentration required to reduce cytopathogenicity of human immunodeficiency virus-1 (HIV-1) in MT-4 cells by 50%; No activity below ID50 observed. It is filed as functional, cell-based.
The subject of series [3] is MRC5. The series is described as follows: Minimum inhibitory concentration required to reduce cytopathogenicity of Herpes Virus-1 (HSV-1) in MRC -5 cells by 50%. It counts as functional. To be noted: Homo sapiens. The method in brief: as §1
The nature of series [4]: Maximum plasma level was measured in mice. It counts as ADME, organism-based. The settings on record: mouse, read-out: Max plasma level.
Series [5] has as its system MT4. The experiment in a line: Inhibitory dose required to reduce the viability of MT-4 cells by 50%. It counts as functional, Homo sapiens. The method in brief: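 Mock-infected MT-4 cells on the same plate as the HIV test, drug at 100, 10, 1 and 0.1 µM, triplicate wells. Growth inhibition assessed after 5 days by MTT uptake into viable cells, acidified propan-2-ol extraction and spectrophotometric reading.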

The test system of series [6] is Vero. The experiment in a line: Inhibitory dose required to reduce the viability of vero cells by 50%. It is filed as functional, Chlorocebus sabaeus.
The nature of series [7]: Half life was measured in mice. It counts as ADME, organism-based. The settings on record: mouse, in vivo.
Series [8] has as its system MRC5. The experiment in a line: Minimum inhibitory concentration required to reduce cytopathogenicity of Varicella Zoster Virus (VZV) in MRC-5 cells by 50%. It is filed as functional. To be noted: Homo sapiens.
For series [9], the system named is MRC5. The experiment in a line: Minimum inhibitory concentration required to reduce cytopathogenicity of Cytomegalovirus Virus (CMV) in MRC-5 cells by 50%. It counts as functional. The settings on record: Homo sapiens. The method in brief: (§2)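 MRC-5 monolayers in 24-well panels, infected after 24 h and overlaid with 0.5% indubiose A37 medium containing drug at 10 and 100 µM. After 5 days, giant cells (plaques) stained with methylene blue and examined microscopically.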

In series [10] the test system is MRC5. The series is described as follows: Minimum inhibitory concentration required to reduce cytopathogenicity of cytomegalovirus (CMV) in MRC-5 cells by 50%. It is filed as functional. To be noted: Homo sapiens. The method in brief:
as §2

Values after ≈ are worked out from the molar mass of the structure shown.

`O=c1[nH]c(=O)n([C@H]2C[C@H](O)[C@@H](CO)S2)cc1/C=C/Br`: the Toxicity in the series on Mus musculus was > 40 mg/kg. In addition, the MIC50 is 10 µM (≈ 3.49 µg/mL) against Vero [1], “No activity” with MT4 [2], 0.6 µM (≈ 0.21 µg/mL) in the series with MRC5 [3] and 0.08 µM (≈ 0.0279 µg/mL) in the series on MRC5 [8]. Moreover, the Cmax in series [4] was > 50 µM. Besides, the ID50 with MT4 [5] and in the series on Vero [6] was > 500 µM throughout. In [7], the half-life (as a rule, the time in which the quantity being followed falls by half) was 2 h.

As to `Cc1cn([C@@H]2C[C@H](O)[C@@H](CO)S2)c(=O)[nH]c1=O`, the MIC50 against Vero [1] and with MRC5 [3] was > 100 µM in each case. Also, the ID50 in the series with MT4 [5] and in the series with Vero [6] was > 100 µM in each case.

On to `O=c1[nH]c(=O)n([C@H]2C[C@H](O)[C@@H](CO)O2)cc1/C=C/Br` [BRIVUDINE], for which the MIC50 against MRC5 [9] is > 100 µM; with Vero [1], 12 µM (≈ 4 µg/mL); in the series on MRC5 [3], 0.03 µM (≈ 0.00999 µg/mL); in the series on MRC5 [8], 0.02 µM (≈ 0.00666 µg/mL). Besides, in the series on Vero [6], the ID50 was > 500 µM.

As for `O=c1[nH]c(=O)n([C@@H]2C[C@H](O)[C@@H](CO)S2)cc1/C=C/Br`, the MIC50 against Vero [1] and against MRC5 [3] was > 500 µM throughout. In addition, the ID50 in the series on MT4 [5] is > 500 µM.

As to `Nc1nc2c(ncn2COCCO)c(=O)[nH]1` [ACYCLOVIR], the MIC50 in the series on MRC5 [9] was determined as 100 µM (≈ 22.5 µg/mL); in the series on Vero [1] it was 1.8 µM (≈ 0.405 µg/mL); with MRC5 [3] it was 1.3 µM (≈ 0.293 µg/mL). Further, the ID50 in the series with Vero [6] was > 500 µM.

For `Cc1cn([C@H]2C[C@H](O)[C@@H](CO)S2)c(=O)[nH]c1=O` [4'-THIOTHYMIDINE], the Toxicity in the series with Mus musculus was > 40 mg/kg. The MIC50 in the series with Vero [1] was 2.3 µM (≈ 0.594 µg/mL); in the series on MT4 [2], “No activity”; in the series on MRC5 [3], 0.37 µM (≈ 0.0956 µg/mL); with MRC5 [8] it was 10 µM (≈ 2.58 µg/mL); in the series on MRC5 [10], 0.98 µM (≈ 0.253 µg/mL). In series [4], the Cmax was > 35 µM. Further, the ID50 with MT4 [5] turned out to be 1 µM; in the series on Vero [6] it was 7.1 µM. Besides, the half-life in [7] was 1 h.

Regarding `Cc1cn(C2CC(N=[N+]=[N-])C(CO)S2)c(=O)[nH]c1=O` (stereo not given), the MIC50 was > 100 µM with Vero [1], “No activity” with MT4 [2] and > 100 µM with MRC5 [3]. Further, the ID50 in the series on MT4 [5] and in the series on Vero [6] was > 100 µM throughout.
